Results from different studies.
Target: Serine/threonine-protein kinase PAK 6 (PAK6, Homo sapiens, UniProt Q9NQU5)

SMILES | effect on | mode | technique | concentration | quantity | result
Cn1cc(-c2cc(F)cc(N3CCn4c(cc5c4CCCC5)C3=O)c2CO)cc(Nc2ccc(N3CCN(C4COC4)CC3)cn2)c1=O | enzyme activity | inhibitor |  | 0.1 µM | inhibition | 22%
COc1ncccc1-c1cnn2ccc(N3CCN(C(=O)OC(C)C)CC3)nc12 | binding |  | competition with immobilised ligand | 1 µM | remaining binding | 97%
Nc1ncc(-c2nc(N3CCOCC3)nc(N3CCOCC3)n2)c(C(F)F)n1 | binding |  | competition with immobilised ligand | 10 µM | remaining binding | 79%
Cn1cc(-c2cccc(N3CCc4c(sc5c4CC(C)(C)C5)C3=O)c2CO)cc(Nc2ccncn2)c1=O | enzyme activity | inhibitor |  | 1 µM | inhibition | -7%
Cn1cncc1[C@](O)(COc1ccc(C#N)cc1-c1ccc(OC(F)(F)F)cc1)c1ccc(C#N)cc1 | cell-free assay |  | competition with immobilised ligand | 1 µM | remaining binding | 98%
O=c1[nH]c2ccccc2n1C1CCN(Cc2ccc(-c3[nH]c4cc5ncnc5cc4nc3-c3ccccc3)cc2)CC1 | cell-free assay |  |  | 0.5 µM | remaining signal | 109%
Cc1nn(C)cc1-c1nc2c(N3CCN(Cc4ccc(Cl)cc4)CC3)c(Cl)cnc2[nH]1 | binding |  | competition with immobilised ligand | 1 µM | remaining binding | 100%
COc1cc(Nc2ncc(F)c(Nc3ccc4c(n3)NC(=O)C(C)(C)O4)n2)cc(OC)c1OC | binding |  | competition with immobilised ligand | 10 µM | inhibition | 96%
